The results in this text go back to ChEMBL document CHEMBL3244360, “Usnic acid derivatives as potential antineoplastic agents” (J Med Chem, 1979).

The source made the active and inactive calls. The calls are words filed in the database; no cut-off is given here.

Data set [1] in a line: Antineoplastic activity against mouse LCC cells allografted in mouse assessed as increase in host life span at 20 to 200 mg/kg relative to control. In kind it is functional, Lewis lung carcinoma. To be noted: dose mg/kg 20-200.
The nature of data set [2]: Solubility of the compound in water at 25 degC measured per 100 ml. In kind it is physicochemical. To be noted: buffer.
Data set [3] can be described thus: Solubility of the compound in ethanol at 25 degC measured per 100 ml. In kind it is physicochemical.
A short description of data set [4]: Octanol-water partition coefficient, log P of the compound by high-performance liquid chromatography. In kind it is physicochemical.
For a further data set, the system named is L1210. The data set is described as follows: Growth inhibition of mouse L1210 cells at 0.14 umol/ml after 23 to 46 hrs by coulter counter analysis. In kind it is functional, cell-based. An outline of the steps: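 L1210 cells grown in RPMI 1630 with 16.7% heat-inactivated fetal calf serum and gentamicin 40 µg/mL. Exponentially growing cells were washed and seeded at 1 × 10^5 cells/mL. Drug was added in Me2SO to a final 1.39 ± 0.17 × 10^-7 mol/mL with continuous exposure at 37 °C. Coulter counts at 23 and 46 h gave percent inhibition versus untreated control.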

Data set [5] has as its system P388. Put plainly: Antitumor activity against mouse P388 cells allografted in mouse assessed as host median survival time at 100 mg/kg/day, ip administered as gum acacia suspension on days 1 to 9 relative to control. The data set is classed as functional. The following applies: route intraperitoneal. An outline of the steps:
(§1)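 Tumored mice got the compound intraperitoneally as a gum acacia suspension once daily on days 1-9 (nine injections), with doses in (mg/kg)/day. Read-out was T/C, the median survival time of treated over control animals as a percentage. Dose-response assays were generally run in duplicate, and the highest T/C per assay is reported with its dose.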

Data set [6] concerns P388. The data set is described as follows: Antitumor activity against mouse P388 cells allografted in mouse assessed as host median survival time at 6 mg/kg/day, ip administered as gum acacia suspension on days 1 to 9 relative to control. To be noted: route intraperitoneal. In kind it is functional. In a few lines:
as §1

The nature of data set [7]: Antitumor activity against mouse LCC cells allografted in mouse assessed as host median survival time at 6 mg/kg/day, ip administered as gum acacia suspension on days 1 to 9 relative to control. In kind it is functional, Lewis lung carcinoma. To be noted: route intraperitoneal. An outline of the steps:
as §1

Data set [8] in a line: Antitumor activity against mouse LCC cells allografted in mouse assessed as host median survival time at 50 mg/kg/day, ip administered as gum acacia suspension on days 1 to 9 relative to control. In kind it is functional, Lewis lung carcinoma. The following applies: route intraperitoneal. In a few lines:
as §1

Data set [9] has as its system P388. The data set is described as follows: Antitumor activity against mouse P388 cells allografted in mouse assessed as host median survival time at 25 mg/kg/day, ip administered as gum acacia suspension on days 1 to 9 relative to control. The data set is classed as functional. The following applies: route intraperitoneal. In a few lines:
as §1

Data set [10] can be described thus: Antitumor activity against mouse LCC cells allografted in mouse assessed as host median survival time at 12 mg/kg/day, ip administered as gum acacia suspension on days 1 to 9 relative to control. The data set is classed as functional, Lewis lung carcinoma. The following applies: route intraperitoneal. An outline of the steps:
as §1

In data set [11] the test system is P388. The data set is described as follows: Antitumor activity against mouse P388 cells allografted in mouse assessed as host median survival time at 200 mg/kg/day, ip administered as gum acacia suspension on days 1 to 9 relative to control. In kind it is functional. The following applies: route intraperitoneal. An outline of the steps: as §1
Data set [12] in a line: Antitumor activity against mouse LCC cells allografted in mouse assessed as host median survival time at 25 mg/kg/day, ip administered as gum acacia suspension on days 1 to 9 relative to control. In kind it is functional, Lewis lung carcinoma. To be noted: route intraperitoneal. An outline of the steps: as §1
Data set [13] deals with P388. The data set is described as follows: Antitumor activity against mouse P388 cells allografted in mouse assessed as host median survival time at 50 mg/kg/day, ip administered as gum acacia suspension on days 1 to 9 relative to control. In kind it is functional. To be noted: route intraperitoneal. An outline of the steps:
as §1

Data set [14] in a line: Antitumor activity against mouse LCC cells allografted in mouse assessed as host median survival time at 200 mg/kg/day, ip administered as gum acacia suspension on days 1 to 9 relative to control. The following applies: route intraperitoneal. The data set is classed as functional, Lewis lung carcinoma. An outline of the steps: as §1
The nature of data set [15]: Antitumor activity against mouse LCC cells allografted in mouse assessed as host median survival time at 3 mg/kg/day, ip administered as gum acacia suspension on days 1 to 9 relative to control. In kind it is functional, Lewis lung carcinoma. The following applies: route intraperitoneal. In a few lines:
as §1

Data set [16] in a line: Antitumor activity against mouse LCC cells allografted in mouse assessed as host median survival time at 100 mg/kg/day, ip administered as gum acacia suspension on days 1 to 9 relative to control. The data set is classed as functional, Lewis lung carcinoma. To be noted: route intraperitoneal. An outline of the steps:
as §1

The subject of data set [17] is P388. Put plainly: Antitumor activity against mouse P388 cells allografted in mouse assessed as host median survival time at 12 mg/kg/day, ip administered as gum acacia suspension on days 1 to 9 relative to control. The following applies: route intraperitoneal. The data set is classed as functional. An outline of the steps:
as §1

Consider `CC(=O)C1=C(O)C=C2Oc3c(C(C)=O)c(O)c(C)c(O)c3[C@]2(C)C1=O` [(-)-USNIC ACID], for which the Activity in data set [1] amounted to 35%. Further, the solubility in [2] is given as < 10 mg; in data set [3], 20 mg. In data set [4], the logP was 2.88. Further, in the data set with L1210, the “growth inhibition (GI)” value is “Active”. Also, in the data set on P388 [5], the T/C is reported as 141%.
The compound `CC(=O)c1c(O)c(C)c(O)c2c1OC1=CC(=O)/C(=C(\C)N)C(=O)C12C` (configuration not stated) came in with a logP in [4] of 3.2. In the data set on L1210, the “growth inhibition (GI)” value was “Active”. Also, the T/C in the data set with P388 [6] amounted to 107%; in data set [7], 110%; in [8], 111%.
Consider `CC(=O)C1=C(O)CC2Oc3c(C(C)=O)c(O)c(C)c(O)c3C2(C)C1=O` (configuration not stated), for which the logP in data set [4] is 2.4. Further, the “growth inhibition (GI)” value in the data set on L1210 was “Active”. Besides, the T/C in the data set on P388 [9] amounted to 118%; with P388 [5], 128%; in data set [10], 107%; in data set [8], 107%.
`CC(=O)Oc1c(C)c(O)c(C(C)=O)c2c1C1(C)C(=O)C(C(C)=O)=C(O)C=C1O2` (configuration not stated): in data set [4], the logP came out at 2.7. Besides, in the data set on L1210, the “growth inhibition (GI)” value is “Active”. Besides, the T/C in the data set with P388 [11] was determined as 113%; in data set [12], 118%; in [8], 112%.
As to `CC(=O)c1c(O)c(C)c(O)c2c1OC1=CC(=O)c3c(C)noc3C12C` (configuration not stated), the “growth inhibition (GI)” value in the data set with L1210 is “Active”. For the same compound, the T/C in the data set on P388 [5] is 114%; in [7], 112%; in [10], 117%.
`CC(=O)c1c(O)c(C)c(O)c2c1OC1=Cc3c(c(C)nn3C)C(=O)C12C` (configuration not stated): the logP in data set [4] was 2.8. Besides, the “growth inhibition (GI)” value in the data set on L1210 is “Active”. Moreover, the figures for the T/C (with P388 [13]; in data set [10]; in data set [14]) were 118%, 103% and 112%, respectively.
Regarding `CC(=O)Oc1c(C)c(OC(C)=O)c2c(c1C(C)=O)OC1=CC(O)=C(C(C)=O)C(=O)C12C` (configuration not stated), the logP in data set [4] is 2.5. In the data set on L1210, the “growth inhibition (GI)” value was “Active”. The T/C in the data set on P388 [6] turned out to be 115%; in the data set with P388 [11], 144%; in [7] it was 111%; in data set [10], 117%.
On to `CC(=O)c1c(O)c(C)c(O)c2c1OC1=Cc3onc(C)c3C(=O)C12C` (configuration not stated), for which the T/C in the data set on P388 [5] was 104%; in data set [8] it was 111%.
For the compound `CC(=O)Oc1c(C)c(OC(C)=O)c2c(c1C(C)=O)OC1CC(=O)C(C(C)=O)=C(O)C21C` (mixture of isomers), the logP in data set [4] was determined as 2.3. In addition, the “growth inhibition (GI)” value in the data set on L1210 was “Active”. The T/C with P388 [9] is 108%; in the data set with P388 [13], 112%; in [15] it was 104%; in [8] it was 114%.
In the case of `COC12CC(O)=C(C(C)=O)C(=O)C1(C)c1c(OC(C)=O)c(C)c(O)c(C(C)=O)c1O2` (mixture of isomers), the logP in data set [4] was determined as 2.6. Moreover, the “growth inhibition (GI)” value in the data set with L1210 was “Active”. Moreover, the results for the T/C (in the data set with P388 [9]; with P388 [5]; in data set [8]) were 106%, 124% and 108%, respectively.
In data set [4], `COC12CC(O)=C(C(C)=O)C(=O)C1(C)c1c(O)c(C)c(O)c(C(C)=O)c1O2` (mixture of isomers) came in with a logP of 2.3. Besides, the “growth inhibition (GI)” value with L1210 was “Active”. Also, the T/C in the data set on P388 [9] is reported as 128%; with P388 [13] it was 122%; in [12] it was 122%; in data set [8] it was 106%.
The compound `CC(=O)c1c(O)c(C)c(O)c2c1OC1=Cc3c(c(C)nn3-c3ccccc3)C(=O)C12C` (configuration not stated) gave a logP in [4] of 3.2. Moreover, the “growth inhibition (GI)” value in the data set on L1210 was “Active”. Further, the T/C in the data set with P388 [6] was determined as 122%; in the data set on P388 [11] it was 110%; in data set [12], 111%; in data set [16] it was 108%.
Turning to `CC(=O)c1c(O[C@@H]2O[C@H](CO)[C@@H](O)[C@H](O)[C@H]2O)c(C)c(O)c2c1OC1=CC(=O)/C(=C(/C)N)C(=O)C12C` (some centres not stated), the T/C is on record as 104% with P388 [17] and 108% with P388 [9].
In the case of `CC(=O)C1=C(O)C=C2Oc3c(C(C)=O)c(O[C@@H]4O[C@H](CO)[C@@H](O)[C@H](O)[C@H]4O)c(C)c(O)c3C2(C)C1=O` (some centres not stated), the logP in data set [4] worked out at 0.56. Also, the T/C with P388 [9] is 102%; with P388 [13] it was 108%.
The compound `C=C1c2c(O)c(C)c(O)c(C(C)=O)c2OC12C=C(C(=O)O)C(=O)C2` (configuration not stated) came in with a logP in data set [4] of 1.3. In addition, the T/C with P388 [17] was 112%; in the data set with P388 [9], 108%; in [8] it was 127%; in data set [16] it was 109%.
